Source: ChEMBL document CHEMBL1151798, “Monoacylglycerol lipase regulates 2-arachidonoylglycerol action and arachidonic acid levels” (Bioorg Med Chem Lett, 2008)
Calls of active or inactive are those of the source. The calls are words filed in the database; no cut-off is given here.

Key:
Mus musculus [1] = assay: Decrease in Swiss-Webster mouse brain arachidonic acid level at 100 mg/kg, ip; assay type: functional, organism-based; design: dose 100 mg/kg
Method in brief: (§1)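 Mice received single intraperitoneal doses (10 or 100 mg/kg). Brain levels of 2-AG and arachidonic acid were then measured. Values are mean ± S.D., n=3 mice per treatment group.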

Mus musculus [2] = assay: Modulation of cataleptic behavior in Swiss-Webster mouse assessed as >10 sec latency along with flattened posture at 100 mg/kg, ip by bar test; assay type: functional, organism-based; design: dose 100 mg/kg
Method in brief: (§2)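 Mice were given an intraperitoneal dose of 10 or 100 mg/kg and scored for catalepsy by bar test. A cannabinoid response was a latency >10 s, plus a qualitatively flattened posture and remaining motionless with eyes open. n=3 mice per treatment group, mean ± S.D.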

Mus musculus [3] = assay: Modulation of cataleptic behavior in Swiss-Webster mouse assessed as >10 sec latency along with flattened posture and open eyes at 10 mg/kg, ip by bar test; assay type: functional, organism-based; design: dose 10 mg/kg; method in brief: as §2
Mus musculus [4] = assay: Increase in Swiss-Webster mouse brain 2-arachidonoylglycerol level at 10 mg/kg, ip; assay type: functional, organism-based; design: dose 10 mg/kg; method in brief: as §1
Cannabinoid receptor 1 = Cannabinoid receptor 1 (Mus musculus, UniProt P47746); assay: Displacement of [3H]CP-55940 from CB1 receptor in mouse brain; assay type: tissue-based
[5] = target: T1, Fatty-acid amide hydrolase 1 (Mus musculus, UniProt O08914); assay: Inhibition of FAAH-mediated [3H]anandamide hydrolysis in mouse brain; assay type: tissue-based
T1 sequence (O08914 whole entry): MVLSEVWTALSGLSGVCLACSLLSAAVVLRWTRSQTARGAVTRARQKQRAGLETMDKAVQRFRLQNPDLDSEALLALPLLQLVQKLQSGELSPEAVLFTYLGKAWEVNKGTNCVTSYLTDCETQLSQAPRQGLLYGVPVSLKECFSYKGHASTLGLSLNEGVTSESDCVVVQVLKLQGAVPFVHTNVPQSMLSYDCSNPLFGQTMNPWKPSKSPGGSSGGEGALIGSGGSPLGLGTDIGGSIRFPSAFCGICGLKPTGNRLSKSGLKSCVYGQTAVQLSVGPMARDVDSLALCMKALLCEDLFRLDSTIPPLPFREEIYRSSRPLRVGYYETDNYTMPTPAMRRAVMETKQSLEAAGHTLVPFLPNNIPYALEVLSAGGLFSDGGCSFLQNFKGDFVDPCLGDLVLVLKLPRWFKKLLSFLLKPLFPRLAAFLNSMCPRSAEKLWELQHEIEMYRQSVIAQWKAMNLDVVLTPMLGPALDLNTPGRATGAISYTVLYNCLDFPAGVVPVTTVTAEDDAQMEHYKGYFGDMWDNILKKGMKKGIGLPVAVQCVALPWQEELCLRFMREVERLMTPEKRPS

Mus musculus [6] = assay: Increase in Swiss-Webster mouse brain 2-arachidonoylglycerol level at 100 mg/kg, ip; assay type: functional, organism-based; design: dose 100 mg/kg; method in brief: as §1
Monoglyceride lipase = target: T2, Monoglyceride lipase (Mus musculus, UniProt O35678); assay: Inhibition of MAGL-mediated 2-arachidonoylglycerol hydrolysis in mouse brain; assay type: tissue-based
T2 sequence (O35678 whole entry): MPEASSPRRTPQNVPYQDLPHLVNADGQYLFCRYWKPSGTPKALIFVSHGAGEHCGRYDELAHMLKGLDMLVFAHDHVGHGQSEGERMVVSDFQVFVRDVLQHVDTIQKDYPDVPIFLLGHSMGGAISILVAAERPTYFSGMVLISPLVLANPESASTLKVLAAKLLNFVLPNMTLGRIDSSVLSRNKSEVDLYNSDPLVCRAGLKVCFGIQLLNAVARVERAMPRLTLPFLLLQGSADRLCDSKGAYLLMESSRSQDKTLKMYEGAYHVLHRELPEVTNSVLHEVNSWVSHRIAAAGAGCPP

Mus musculus [7] = assay: Decrease in Swiss-Webster mouse brain arachidonic acid level at 10 mg/kg, ip; assay type: functional, organism-based; design: dose 10 mg/kg; method in brief: as §1
[8] = target: Cannabinoid receptor 1 (Mus musculus) (UniProt P47746); assay: Displacement of [3H]CP-55940 from CB1 receptor in mouse brain at 100 nM; assay type: tissue-based
[9] = target: Cannabinoid receptor 1 (Mus musculus) (UniProt P47746); assay: Displacement of [3H]CP-55940 from mouse CB1 receptor expressed in HEK293 cells up to 100,000 nM; assay type: cell-based

Chain of Cannabinoid receptor 1 (P47746 whole entry): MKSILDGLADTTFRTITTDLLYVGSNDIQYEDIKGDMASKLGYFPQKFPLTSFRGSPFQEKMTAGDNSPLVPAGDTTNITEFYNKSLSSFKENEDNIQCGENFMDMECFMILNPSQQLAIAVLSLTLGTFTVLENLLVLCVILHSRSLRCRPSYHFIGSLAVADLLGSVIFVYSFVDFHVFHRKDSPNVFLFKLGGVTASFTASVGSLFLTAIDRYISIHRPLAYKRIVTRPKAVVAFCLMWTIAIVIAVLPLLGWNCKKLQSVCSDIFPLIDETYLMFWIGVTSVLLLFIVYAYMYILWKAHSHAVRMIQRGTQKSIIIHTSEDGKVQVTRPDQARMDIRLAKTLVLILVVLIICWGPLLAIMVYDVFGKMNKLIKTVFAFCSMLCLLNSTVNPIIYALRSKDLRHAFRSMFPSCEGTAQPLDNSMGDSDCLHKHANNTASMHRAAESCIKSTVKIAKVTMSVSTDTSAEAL
Chain of Cannabinoid receptor 1 (Mus musculus) (P47746 whole entry): as above

Question: Which results are given for `CCCCCCCCCCCCP(=O)(OCC)Oc1nc(Cl)c(Cl)cc1Cl` (stereo not drawn)?
Answer: Activity (Mus musculus [1]): inactive; Activity (Mus musculus [2]): inactive; Activity (Mus musculus [3]): inactive; Activity (Mus musculus [4]): inactive; IC50 (Cannabinoid receptor 1): 14 nM; IC50 [5]: 42 nM; Activity (Mus musculus [6]): inactive; IC50 (Monoglyceride lipase): 0.14 nM; Activity (Mus musculus [7]): inactive

Question: Which results are given for `CCOP(=O)(OCC)Oc1nc(Cl)c(Cl)cc1Cl`?
Answer: Bmax [8]: 0.17 pmol/mg; Activity [9]: inactive

Question: For `CCCCCCCCCSP1(=O)OCc2ccccc2O1` (stereo not drawn), which IC50 [5] is on record?
Answer: 0.15 nM

Question: What about the IC50 (Monoglyceride lipase) of the same compound?
Answer: 0.31 nM

Question: `CCCCCCCCS(=O)(=O)F` was tested. Which Activity (Mus musculus [1]) did it give?
Answer: Active

Question: What about the Activity (Mus musculus [2]) of the same compound?
Answer: Active

Question: What about the Activity (Mus musculus [3]) of the same compound?
Answer: Active

Question: And the Activity (Mus musculus [4])?
Answer: Active

Question: What about the IC50 [5] of the same compound?
Answer: 1.9 nM

Question: What about the Activity (Mus musculus [6]) of the same compound?
Answer: Active

Question: What about the IC50 (Monoglyceride lipase) of the same compound?
Answer: 140 nM

Question: And the Activity (Mus musculus [7])?
Answer: Active

Question: What does the source list for `CCCCCCCCCCCCS(=O)(=O)F` [DODECANESULFONYL FLUORIDE]?
Answer: Activity (Mus musculus [1]): Active; Activity (Mus musculus [2]): Active; Activity (Mus musculus [3]): Active; Activity (Mus musculus [4]): Active; Activity (Mus musculus [6]): Active; IC50 (Monoglyceride lipase): 200 nM; Activity (Mus musculus [7]): Active

Question: Which Activity (Mus musculus [1]) does the source give for `CCCCCCCCCCCCP(=O)(OCC)Oc1ccc(C#N)cc1` (stereo not drawn) here?
Answer: Active

Question: What about the Activity (Mus musculus [2]) of the same compound?
Answer: Active

Question: What about the Activity (Mus musculus [3]) of the same compound?
Answer: Active

Question: And the Activity (Mus musculus [4])?
Answer: Active

Question: What about the IC50 (Cannabinoid receptor 1) of the same compound?
Answer: 4 nM

Question: And the IC50 [5]?
Answer: 12 nM

Question: And the Activity (Mus musculus [6])?
Answer: Active

Question: What about the IC50 (Monoglyceride lipase) of the same compound?
Answer: 0.07 nM

Question: And the Activity (Mus musculus [7])?
Answer: Active

Question: How did the IC50 (Cannabinoid receptor 1) turn out when `CCCCCCCCCCCCP(=O)(Oc1ccc([N+](=O)[O-])cc1)OC(C)C` (stereo not drawn) was run?
Answer: 12 nM

Question: What about the IC50 [5] of the same compound?
Answer: 3 nM

Question: And the IC50 (Monoglyceride lipase)?
Answer: 0.28 nM

Question: Which results are given for `CCOP(=O)(OCC)Oc1ccc([N+](=O)[O-])cc1` [PARAOXON]?
Answer: IC50 (Cannabinoid receptor 1): 1200 nM; IC50 [5]: 540 nM; IC50 (Monoglyceride lipase): 2300 nM
